Results pooled from the literature.
Each line is one published result; the experiments were not run side by side.
Target: Phosphorylase b kinase gamma catalytic chain, skeletal muscle/heart isoform (PHKG1, Homo sapiens, UniProt Q16816)

Structure (SMILES)	effect on	technique	concentration	remaining binding [%]
CC(=O)c1c(NS(C)(=O)=O)c2cc(-c3ccc(Cl)cc3)c(-c3ccc(Cl)cc3Cl)nc2n(C)c1=O	cell-free assay	competition with immobilised ligand	1 µM	94
c1cncc(-c2cccc(Nc3nccc(NC4CCCCC4)n3)c2)c1	binding	competition with immobilised ligand	10 µM	75
CCC(=N\O)/C(C)=C/c1ccc(F)cc1	cell-free assay	competition with immobilised ligand	1 µM	100
CN(C)c1ncc(F)c(-c2cnn3ncccc23)n1	binding	–	1 µM	100
C[C@@H](c1ccc(-n2cnc3c(N)ncnc32)cc1)N1CCc2nn(C)c(Cc3ccccc3)c2C1=O	binding	competition with immobilised ligand	0.1 µM	90
Nc1ncc2c(n1)-c1c([nH]c3ccc(C#CC4CC4)cc13)CCCC2	binding	competition with immobilised ligand	1 µM	93
CNC(=O)[C@@H]1CC[C@@H](n2c(-c3ccc4cnccc4c3)nc3ccc(C(=O)NCc4cccc(C(N)=O)c4)cc32)C1	binding	competition with immobilised ligand	1 µM	100
FC(F)(F)Oc1cccc(-c2cnc3ccc(-c4ccncc4)nn23)c1	cell-free assay	competition with immobilised ligand	5 µM	43
O=C(Nc1c[nH]nc1C(=O)NC1CCNCC1)c1cc(F)cc(F)c1	binding	competition with immobilised ligand	1 µM	93
O=C(NCCCN1CCOCC1)c1ccc(Nc2ncc(Cl)c(-c3ccc(Cl)s3)n2)cc1	binding	competition with immobilised ligand	1 µM	56
CN(CCCC(F)(F)F)c1nccc(-c2cnn3ncccc23)n1	binding	–	1 µM	100
COc1ncc2cc3ccccc3nc2c1C#N	cell-free assay	competition with immobilised ligand	5 µM	83
O=C(NCCCN1CCOCC1)c1ccc(Nc2nccc(-c3cc4ccccc4s3)n2)cc1	binding	competition with immobilised ligand	1 µM	49
c1cnn2ncc(-c3ccnc(N4CCC45COC5)n3)c2c1	binding	–	1 µM	85
N#CC1(c2ccccn2)CCN(Cc2cc(C(=O)N3CCCC3)c(=O)n3ccccc23)CC1	cell-free assay	competition with immobilised ligand	1 µM	100
O=C(c1ccc(Nc2ncc(Cl)c(-c3cc4ccccc4s3)n2)cc1)N1CCC(N2CCCC2)CC1	binding	competition with immobilised ligand	1 µM	54
CO[C@H]1CC[C@H](CNc2ccc(S(=O)(=O)NC(=O)c3ccc(N4CCN(CC5=C(c6ccc(Cl)cc6)CC(C)(C)CC5)CC4)cc3Oc3cnc4[nH]ccc4c3)cc2[N+](=O)[O-])CC1	cell-free assay	competition with immobilised ligand	1 µM	100
COc1ccnn2ncc(-c3ccnc(N(C)C)n3)c12	binding	–	1 µM	100
CCCOc1ccc([C@@H]2[C@@H](C(=O)O)[C@H](c3ccc4c(c3)OCO4)CN2CC(=O)Nc2c(CC)cccc2CC)cc1	cell-free assay	competition with immobilised ligand	1 µM	97
N[C@H]1CCN(c2nccc(-c3cnn4ncccc34)n2)C1	binding	–	1 µM	84
CC1=C(C#N)C(c2ccc3c(c2)c(NC(=O)c2ccccc2C)nn3C)C(C#N)=C(C)N1	cell-free assay	competition with immobilised ligand	1 µM	91
C[C@@H]1CCN(c2nccc(-c3cnn4ncccc34)n2)C1	binding	–	1 µM	100
